Laboratory results published in ChEMBL document CHEMBL2040752, “Synthesis and effects of some novel tetrahydronaphthalene derivatives on proliferation and nitric oxide production in lipopolysaccharide activated Raw 264.7 macrophages” (Eur J Med Chem, 2011).
The source made the active and inactive calls. The calls are words filed in the database; no cut-off is given here.

Key:
RAW264.7 [1] = experiment: Inhibition of nitrite level in LPS-induced mouse RAW264.7 cells at 50 uM by Griess assay relative to LPS treated control; type: functional
In short: (§1)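 RAW 264.7 cells (4 ×10⁴ per well) pre-incubated with compound for 1 h, then stimulated with LPS ([…]) for 20 h. Supernatant mixed 1:1 with Griess reagent (1% sulfanilamide, 0.1% naphthylethylenediamine dihydrochloride, 2% phosphoric acid) for 10 min at room temperature, read at 550 nm against a NaNO₂ standard curve. Nitrite in the LPS-only group is set as 100%; % inhibition given as mean ± value.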

RAW264.7 [2] = experiment: Cytotoxicity against mouse RAW264.7 cells at 50 uM by MTT assay; type: cell-based; conditions: raw264.7, 50 µM
In short: (§2)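 RAW 264.7 macrophages (4 ×10⁴ per well) pretreated with compound for 1 h, then held with or without LPS ([…]) for 20 h. After the supernatant was removed for nitrite assay, cells got 0.5 mg/mL MTT for 1 h at 37 °C. Formazan was dissolved in DMSO for at least 2 h in the dark and read at 550 nm; data are absorbance, mean ± S.D.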

RAW264.7 [3] = experiment: Cytotoxicity against mouse RAW264.7 cells at 5 uM by MTT assay; type: cell-based; conditions: raw264.7, 5 µM; in short: as §2
RAW264.7 [4] = experiment: Inhibition of nitrite level in LPS-induced mouse RAW264.7 cells at 5 uM by Griess assay relative to LPS treated control; type: functional; in short: as §1

Row | SMILES | inhibition at 50 µM (RAW264.7 [1]) | Activity (RAW264.7 [2]) | Activity (RAW264.7 [3]) | inhibition at 5 µM (RAW264.7 [4]) | inhibition (RAW264.7 [4]) | inhibition (RAW264.7 [1])
1 | COc1ccc(/C=C/C(=O)Nc2cc3c(cc2C)C(C)(C)CCC3(C)C)cc1OC | 32.8% | Non-toxic | Non-toxic | 24.1% |  | 
2 | CC1(C)CCC(C)(C)c2cc(C(=O)NC3CC(C)(C)N([O])C(C)(C)C3)ccc21 | 59.2% | Toxic |  | 18.2% |  | 
3 | CC1(C)CCC(C)(C)c2cc(C(=O)NN3CCCCCC3)ccc21 | 43.6% | Toxic |  | 25.7% |  | 
4 | CC1(C)CCC(C)(C)c2cc(C(=O)Nc3nc4ccccc4[nH]3)ccc21 | 45.7% | Non-toxic | Non-toxic | 15.6% |  | 
5 | CC1(C)CC(NC(=O)c2ccc3c(c2)C(C)(C)CCC3(C)C)CC(C)(C)N1 | 42.9% | Non-toxic | Non-toxic | 19.1% |  | 
6 | CC1(C)CCC(C)(C)c2cc(C(=O)Nc3nccs3)ccc21 | 33.5% | Toxic |  |  | inactive | 
7 | CC1(C)CCC(C)(C)c2cc(C(=O)NCCN3CCOCC3)ccc21 | 40.1% | Toxic |  | 14.3% |  | 
8 | CC1(C)CCC(C)(C)c2cc(C(=O)Nc3cccc4ccccc34)ccc21 | 5.7% |  |  | 10.5% |  | 
9 | CCOC(=O)N1CCC(NC(=O)c2ccc3c(c2)C(C)(C)CCC3(C)C)CC1 | 30% |  |  |  | inactive | 
10 | Cc1cc2c(cc1NC(=O)CCCC[C@@H]1CCSS1)C(C)(C)CCC2(C)C | 22.8% |  |  | 28.5% |  | 
11 | Cc1cc2c(cc1NC(=O)C1(C)CCc3c(C)c(O)c(C)c(C)c3O1)C(C)(C)CCC2(C)C (stereo not drawn) | 10.5% | Toxic |  |  | inactive | 
12 | COc1ccc(CCCC(=O)Nc2cc3c(cc2C)C(C)(C)CCC3(C)C)cc1OC |  | Toxic |  |  | inactive | inactive
13 | CC1(C)CCC(C)(C)c2cc(C(=O)Nc3cc[nH]c(=O)n3)ccc21 | 21.1% | Toxic |  | 11.5% |  | 
14 | CC1(C)CCC(C)(C)c2cc(C(=O)NN3CCCCC3)ccc21 | 10.5% | Toxic |  |  | inactive | 
15 | O=C(O)/C=C/c1ccc(O)c(O)c1 [CAFFEIC ACID] | 44.2% | Non-toxic | Non-toxic | 23.2% |  | 
16 | Cc1cc2c(cc1NC(=O)c1ccc3c(c1)C(C)(C)CCC3(C)C)C(C)(C)CCC2(C)C |  | Toxic | Toxic |  | inactive | inactive
17 | COc1cc(/C=C/C(=O)Nc2cc3c(cc2C)C(C)(C)CCC3(C)C)ccc1O | 48% | Toxic |  | 17.8% |  | 

Row | SMILES | inhibition at 50 µM (RAW264.7 [1]) | Activity (RAW264.7 [2]) | Activity (RAW264.7 [3]) | inhibition at 5 µM (RAW264.7 [4]) | inhibition (RAW264.7 [4]) | inhibition (RAW264.7 [1])
18 | O=C(O)CCCCC1CCSS1 (stereo not drawn) [LIPOIC ACID, ALPHA] | 46% | Non-toxic | Non-toxic | 25.2% |  | 
19 | CC(=O)Oc1c(C)c(C)c2c(c1C)CCC(C)(C(=O)Nc1cc3c(cc1C)C(C)(C)CCC3(C)C)O2 (stereo not drawn) | 4.4% |  |  | 15.8% |  | 
20 | CC1(C)CCC(C)(C)c2cc(C(=O)Nc3ncccn3)ccc21 | 18.6% |  |  |  | inactive | 
21 | Cc1cc2c(cc1NC(=O)CCCc1ccccc1)C(C)(C)CCC2(C)C |  | Toxic |  |  | inactive | inactive
22 | CC1(C)CCC(C)(C)c2cc(C(=O)NCc3ccc(F)cc3F)ccc21 | 7.7% | Toxic |  |  | inactive | 
23 | COc1cc(/C=C/C(=O)O)ccc1O [FERULATE] | 39.1% | Non-toxic | Non-toxic | 24.8% |  | 
24 | Cc1cc2c(cc1NC(=O)/C=C/c1ccc(O)c(O)c1)C(C)(C)CCC2(C)C | 46.2% | Toxic |  | 23.3% |  | 
25 | CC1(C)CCC(C)(C)c2cc(C(=O)NCc3ccccc3)ccc21 | 15.9% |  |  |  | inactive | 
26 | CC1(C)CCC(C)(C)c2cc(C(=O)NCc3ccc(Cl)cc3Cl)ccc21 | 6.6% |  |  |  | inactive | 
27 | Cc1c(C)c2c(c(C)c1O)CCC(C)(C(=O)O)O2 (stereo not drawn) [TROLOX] | 39.3% | Non-toxic | Non-toxic | 33.4% |  | 
28 | CC1=C(/C=C/C(C)=C/C=C/C(C)=C/C(=O)O)C(C)(C)CCC1 [TRETINOIN] | 66% | Non-toxic | Non-toxic | 57.2% |  | 
29 | CC1(C)CC(N)CC(C)(C)N1[O] [TEMPAMINE] | 45.6% | Non-toxic | Non-toxic | 26.9% |  | 
30 | CC1(C)CCC(C)(C)c2cc(C(=O)NC3CCN(Cc4ccccc4)CC3)ccc21 | 22.5% | Non-toxic | Non-toxic | 21% |  | 
31 | CC1(C)CCC(C)(C)c2cc(C(=O)NN3CCOCC3)ccc21 | 34.3% | Toxic |  | 5.8% |  | 
32 | CC1(C)CCC(C)(C)c2cc(C(=O)NC3CC3)ccc21 | 38.2% | Toxic |  | 20.5% |  | 
33 | Cc1cc2c(cc1NC(=O)/C=C/c1ccccc1)C(C)(C)CCC2(C)C |  | Toxic |  |  | inactive | inactive
